Key:
[1] = (§1) Cytotoxicity against human CEM-SS cells assessed as reduction in cell viability incubated for 6 days by […]; type: cell-based; details: CEM-SS cells, read-out: TC50
In short: (§2)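 Uninfected CEM-SS cells (2.5 × 10³/well) in RPMI with 10% FBS, 2 mM L-glutamine, penicillin/streptomycin, exposed to six serial compound concentrations for 6 days at 37 °C, 5% CO2. Viability read by XTT staining (OD 450/650 nm); TC50 derived from percent viability of uninfected drug-control wells.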

[2] = test system: Human immunodeficiency virus 1; assay: Antiviral activity against HIV1 RF infected in human CEM-SS cells assessed as inhibition of viral replication incubated for 6 days by XTT assay; type: functional, organism-based
In short: (§3)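 CEM-SS cells (2.5 × 10³/well) in RPMI with 10% FBS, 2 mM L-glutamine, penicillin/streptomycin; six serial compound concentrations added with HIV-1 RF titered to give 85–95% cell killing at day 6. AZT run in parallel as positive control. Incubated 6 days at 37 °C, 5% CO2; viability by XTT (OD 450/650 nm). EC50 from percent CPE reduction; SI = TC50/EC50.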

[3] = Selectivity index, ratio of TC50 for human CEM-SS cells to EC50 for HIV1 RF infected in human CEM-SS cells; type: toxicity, cell-based; details: for selectivity ratio: CEM-SS cells, read-out: Selectivity Index; in short: as §3
CEM-SS = assay: as §1; type: cell-based; details: cem-ss, 144 h, read-out: TC50 (the source's name); in short: as §2
[4] = Prodrug activation in human PBMC cells assessed as 2-(3-amino 3-oxopropylcarbamoyl)benzenethiolate formation; type: cell-based
[5] = Dissociation constant, pKa of compound; type: physicochemical
[6] = Drug metabolism of compound in phosphate buffer incubated for 12 hrs in presence of acetyl-1,2,13C2 CoA by 13C-NMR spectrometric method
In short: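 Thiol and acetyl-1,2-13C2 CoA at 10:1 stoichiometric ratio incubated in degassed (helium-sparged) 0.1 M phosphate buffer pH 7.0 (4:1 H2O/D2O) with 2% DMF, 37 °C, 12 h in a sealed NMR tube. Equilibrium confirmed by 13C NMR monitoring; equilibrium constant for thiol–thioester exchange determined from spectra.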

[7] = Drug metabolism of compound in nucleophilic proteinogenic cysteines assessed as 2-(3-amino 3-oxopropylcarbamoyl)benzenethiolate formation
[8] = Drug metabolism of compound in glutathione assessed as 2-(3-amino 3-oxopropylcarbamoyl)benzenethiolate formation
[9] = Human immunodeficiency virus 1, RF, CEM-SS, 144 h

SMILES | CC50 at 144 h [1] [µM] | EC50 [2, 9] [µM] | selectivity ratio [3] | further results
CCCC(=O)OCSc1ccccc1C(=O)NCC(=O)OC | 27.3 | > 100 | – | –
CCCC(=O)OCSc1c(C)cccc1C(=O)NCCC(N)=O | – | > 100 | – | –
CCCC(=O)OCSc1ccccc1C(=O)NCC(=O)NC(C)C | 92 | 5 | 18.4 | –
CCCC(=O)OCSc1ccccc1C(=O)NCCCCCC(N)=O | 16.3 | 3.1 | 5.26 | –
CCCC(=O)OCSc1ccccc1C(=O)N1CCC[C@H]1C(N)=O | > 100 | > 100 | – | –
CCCC(=O)OCSc1ccccc1CC(=O)NCC(N)=O | > 100 | > 100 | – | –
CCCC(=O)OCSc1ccccc1C(=O)N[C@H]1CCC[C@@H]1C(N)=O | – | – | – | Selectivity Index [3]: 15; CC50 (CEM-SS): 43.3 µM; EC50 [2]: 2.9 µM
CCCC(=O)OCSc1ccccc1C(=O)NCCCCCNC(C)=O | 9.2 | 3.9 | 2.36 | –
CCCC(=O)OCSc1ccccc1C(N)=O | 12.4 | > 100 | – | –
CCCC(=O)OC[Se]c1ccccc1C(=O)NCC(N)=O | 6.8 | > 100 | – | –
C#CCNC(=O)CNC(=O)c1ccccc1SCOC(=O)CCC | 95.4 | 4.7 | 20.3 | –
CCCC(=O)OCSc1ccccc1C(=O)NC | 5.7 | > 100 | – | –
CCCC(=O)OCSc1ccccc1C(=O)NCCCNC(C)=O | 21.1 | 1.1 | 19.2 | –
CCCC(=O)OCSc1c(F)cccc1C(=O)NCCC(N)=O | – | > 100 | – | –
CCCC(=O)OCSc1ccccc1C(=O)NCCCCC(N)=O | 51.7 | 3.7 | 14 | –
CCCC(=O)OCSc1ccccc1C(=O)N(C)CC(N)=O | 55.3 | > 100 | – | –
CCCC(=O)OCSc1ccccc1C(=O)NCC(=O)NC(C)(C)C | 46.8 | 9.1 | 5.14 | –
CCCC(=O)OCSc1ccccc1C(=O)N(C)CC(=O)N(C)C | 57.3 | > 100 | – | –
CCCC(=O)OCSc1ccccc1C(=O)Nc1ccc(C(N)=O)cc1 | 39 | 1.6 | 24.4 | –
CCCC(=O)OCSc1ccccc1C(=O)NC1(C(N)=O)CCCC1 | > 100 | < 8.2 | – | –
CCCC(=O)OCSc1ccc(OC(F)(F)F)cc1C(=O)NC(C)(C)C(N)=O | < 56.1 | – | – | –
CCCC(=O)OCSc1ccccc1C(=O)NCCCCNC(C)=O | 17.4 | 0.57 | 30.5 | –
CCCC(=O)OCSc1ccccc1C(=O)N[C@H]1CCC[C@@H]1C(N)=O (racemic) | 31.2 | – | – | Selectivity Index [3]: 34.7; EC50 [2]: 0.9 µM
CCCC(=O)OC[Se]c1ccccc1C(=O)NCCC(N)=O | 10.5 | 8.6 | 1.22 | –
CCCC(=O)OCSc1ccccc1C(=O)NCC(=O)NCCN(C)C | 76.9 | 6.6 | 11.6 | –

SMILES | CC50 at 144 h [1] [µM] | EC50 [2, 9] [µM] | selectivity ratio [3] | further results
CCCC(=O)OCSc1ccccc1C(=O)N(C)CC(=O)NC | 62.5 | > 100 | – | –
CCCC(=O)OCSc1ccccc1C(=O)NCC(=O)NCC(N)=O | > 100 | 27.5 | > 3.64 | –
CCCC(=O)OCSc1ccccc1C(=O)NCCC(N)=O | > 100 | 2.4 | – | Drug metabolism [4]: Metabolite_Detected
CCCC(=O)OCSc1ccc(OC)cc1C(=O)NCCC(N)=O | > 100 | 1.5 | – | –
CCCC(=O)OCSc1ccccc1C(=O)N[C@@H]1CCC[C@H]1C(N)=O | 43.7 | 1.7 | 25.7 | –
CCCC(=O)OCSc1ccccc1C(=O)NCCNC(C)=O | 91.9 | 2.6 | 35.3 | –
CCCC(=O)OCSc1ccccc1C(=O)NCC(=O)NC | > 100 | 1.4 | > 71.4 | –
NC(=O)CCNC(=O)c1ccccc1S | – | – | – | pKa [5]: 5.83; Ke [6]: 0.0023
CCCC(=O)OCSc1ccccc1C(=O)N[C@@H]1CCC[C@@H]1C(N)=O | 90 | 1.8 | 50 | –
CCCC(=O)OCSc1ccccc1C(=O)Nc1ccccc1C(N)=O | 50.1 | 5.1 | 9.82 | –
CCCC(=O)OCSc1ccccc1C(=O)Nc1cccc(C(N)=O)c1 | 17.5 | 1.2 | 14.6 | –
CCCCCNC(=O)CNC(=O)c1ccccc1SCOC(=O)CCC | 24.8 | 10.3 | 2.41 | –
CC(=O)Sc1ccccc1C(=O)NCCC(N)=O | – | – | – | Ka [7]: 84 M⁻¹ s⁻¹; Ka [8]: 84 M⁻¹ s⁻¹
CCCC(=O)OCSc1ccccc1C(=O)N[C@H]1CCC[C@H]1C(N)=O (racemic) | 89.9 | 5.32 | 16.9 | –
CCCC(=O)OCSc1ccccc1C(=O)NCC(=O)NCC(=O)OC | > 100 | 4.9 | > 20.4 | –
CCCC(=O)OCSc1ccccc1C(=O)NCC(N)=O | > 100 | 2.9 | – | –
CCCC(=O)OCSc1ccccc1C(=O)OCC(N)=O | 82.1 | > 100 | – | –
NC(=O)CCNC(=O)c1cccc(S)c1 | > 100 | > 100 | – | –
CCCC(=O)OCSc1ccccc1C(=O)NCCCC(N)=O | 56.6 | 1.2 | 47.2 | –
CCCC(=O)OCSc1ccccc1C(=O)NCC(=O)N(C)C | 38.3 | 4.7 | 8.15 | –
CCCC(=O)OCSc1ccccc1C(=O)NCCCCCCC(N)=O | 10.4 | 1 | 10.4 | –
CCCC(=O)OCSc1ccccc1C(=O)NCC(=O)NCc1ccccc1 | 29.3 | 4.8 | 6.1 | –
CCCC(=O)OCSc1ccccc1C(=O)NCCCCCCNC(C)=O | 8 | 1.5 | 5.33 | –
CCCC(=O)OCSc1ccccc1C(=O)N[C@H]1CCC[C@H]1C(N)=O | – | – | – | Selectivity Index [3]: 28.3; CC50 (CEM-SS): 84.8 µM; EC50 [2]: 3 µM
